# Rows were chosen to be rich in hits. Some 2.2% of all compounds tested hit in one or more screens of this group.
# Ba/F3 V617F tox – reduced viability of JAK2V617F-dependent Ba/F3 cells, primary screen, JAK2V617F inhibitor project, cell-based, Ba/F3 EpoR-JAK2V617F, luminescence; ATP luminescence; inhibition, % at 5.6 µM; 220,000 tested, 1.1% active; AID 1446, 2008;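 active = inhibition above the campaign mean plus 3 SD over all tested compounds, cut at about 24% in these data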;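 also: cytokine-independent growth of Ba/F3 cells driven by EpoR plus mutant JAK2; 0% = DMSO-treated cells and 100% = JAK inhibitor I control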
# IEC-6 tox – cytotoxicity in IEC-6 intestinal epithelial cells, primary screen, cytotoxicity control for KLF5 inhibitor project, cell-based, luminescence; IEC-6 cytotoxicity, luminescence viability; 290,000 tested, 0.78% active; inhibition, % at 5 µM; in the data active = inhibition above about 22%;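 also: 0% = plate median of test compound wells and 100% = cytotoxic reference compound wells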
# APP 5UTR inh – inhibitors of APP translation via 5'UTR reporter, primary screen, APP 5'UTR luciferase, SH-SY5Y cells | 190,000 tested, 0.82% active | inhibition, % at 2 µM | SH-SY5Y APP 5'UTR-luciferase reporter, luminescence | AID 1285, 2008;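 active = inhibition above a set limit, derived from the sample mean plus 3 SD, cut at about 45% in these data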
# BaF3 tox – parental Ba/F3 cell viability inhibition, counter-screen for JAK2V617F inhibitor project, murine pro-B, CellTiter-Glo luminescence; CellTiter-Glo ATP luminescence; 220,000 tested, 1.1% active; inhibition, % at 5.6 µM;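 active = inhibition above a per-campaign cutoff, the mean inhibition of all tested compounds plus 3 SD, cut at about 27% in these data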;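 also: 0% = DMSO wells and 100% = JAK Inhibitor I control wells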
# MT stabilizer – microtubule stabilizers in HeLa cells, primary screen, imaging, high-content imaging. HeLa tubulin immunostaining HCS, 24 h; share of cells brighter than vehicle mean+2SD. % tubulin-high responders, % at 10 µM. 200,000 tested, 0.83% active;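 active = plate Z-score above 3 for both tubulin-high and condensed-nucleus cell shares, with cell loss under 80%, at 10 µM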;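 also: anti alpha tubulin signal scored within the nucleus-defined area of each cell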
# b-catenin transl – modulators of beta-catenin nuclear translocation, primary screen, imaging, HeLa cells, immunofluorescence, high-content. nuclear translocation activity, % at 5 µM. 190,000 tested, 0.3% active. AID 1665, 2009;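 active = nuclear translocation activity above 50% at 5 µM, with a well cell count of 50 or more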;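 also: per-cell ratio of nuclear to cytoplasmic median beta-catenin stain intensity; plate controls were DMSO negative control for no effect and GSK-3 inhibitor IX positive control for full effect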
#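 Technique: fluorescence imaging of beta-catenin antibody stain plus DAPI / Material: human HeLa cell line / Incubation: compound treatment 24 h, 37°C, 5% CO2 / Read-out basis: % activation of per-cell nuclear versus cytoplasmic median beta-catenin signal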
# BaF3 parental 2 – parental Ba/F3 cell viability inhibition, counter-screen for JAK2V617F inhibitor project, murine pro-B, CellTiter-Glo luminescence. shares compounds with Ba/F3 V617F tox. cells kept alive by added IL-3. inhibition, % at 5.6 µM. 580 tested, 31% active;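 active = cell growth inhibition above the hit limit set in the earlier mutant JAK2 cell screen, cut at about 27% in these data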;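 also: plate controls were DMSO-treated cells for no effect and JAK Inhibitor I control wells for full effect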
# JAK2V617F conf – viability loss in Ba/F3 EpoR-JAK2V617F cells, confirmation, JAK2V617F inhibitor project, cell-based, luminescence, triplicate | 580 tested, 66% active | shares compounds with Ba/F3 V617F tox | AID 1521, 2009 | CellTiter-Glo luminescence | inhibition, % at 5.6 µM;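 active = mean inhibition above the hit cutoff derived in the earlier primary screen, cut at about 25% in these data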;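 also: 0% = DMSO-treated cells and 100% = JAK inhibitor I control wells; higher means lower luminescence from reduced cell ATP and viability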
# * marks the source's active call; other numbers are inactive results; / = no result given.
SMILES,Ba/F3 V617F tox,IEC-6 tox,APP 5UTR inh,BaF3 tox,MT stabilizer,b-catenin transl,BaF3 parental 2,JAK2V617F conf
COc1ccc(/C=N/NC(=O)c2nc(-c3ccccc3)n(-c3ccccc3)n2)cc1,-1,-5,12,3,1,-1,/,/
C/C(=N\Nc1nc2ccc(Cl)cc2o1)c1ccccc1,0,-5,/,1,/,-1,/,/
Cc1sc2nc3c4ccccc4c(NCc4ccco4)nn3c(=O)c2c1C,4,-7,-136,4,4,0,/,/
CCOC(=O)N1CCN(C(=O)c2ccc(NC(=O)c3ccc(C)cc3)cc2)CC1,24*,5,10,14,3,0,3,32*
Cc1ccc2c(CC(=O)NC3CCS(=O)(=O)C3)coc2c1C (stereo not given),/,-4,/,/,/,/,/,/
Cc1ccccc1OCC(O)Cn1c(=N)n(Cc2ccccc2)c2ccccc21 (stereo not given),48*,6,/,17,/,1,21,53*
COc1ccc(CNC(=O)CCS(=O)(=O)c2ccc3c(c2)CC(C)N3C(=O)C2CC2)cc1 (stereo not given),/,2,/,/,/,/,/,/
CCC(C)[C@@H](NC(=O)OC(C)(C)C)c1nnc(S(=O)(=O)Cc2cccc(C)c2)o1 (stereo not given in full),26*,7,21,14,5,-4,12,66*
CC(NC(=O)C(C)N1c2cccc3cccc(c23)S1(=O)=O)c1ccccc1 (stereo not given),/,4,/,/,/,/,/,/
COc1ccc(OC)c(/C=N/NC(=O)c2[nH]ncc2Br)c1,-5,-1,/,-1,/,-1,/,/
Clc1ccccc1C1Nc2cccc3cccc(c23)N1,/,-8,/,/,/,/,/,/
CSCCC(C)N1CCC(Oc2ccc(C(=O)N3CCCC3)cc2)CC1 (stereo not given),/,2,/,/,/,/,/,/
CCOc1ccc(NC(=O)CSC(N)=O)cc1,74*,-9,5,4,6,-1,-6,12
COc1ccccc1Nc1nc(-c2c(C)nc3ncccn23)cs1,55*,10,3,4,15*,4,33*,59*
Cc1ccc(-c2csc(NCCn3c(C(F)(F)F)nc4ccccc43)n2)cc1,/,0,/,/,/,/,/,/
Cc1cccc(C2c3[nH]c4ccccc4c3CCN2Cc2ccc(C)s2)n1 (stereo not given),27*,-1,-9,-1,1,1,-1,9
Cc1cccn2cc(COc3cccc([N+](=O)[O-])c3)nc12,6,2,-22,10,2,-2,/,/
Cc1ccc(CC(=O)NCc2cccnc2)cc1,58*,-5,10,7,7,-2,-8,-7
COc1ccccc1NC(=O)CSc1nnc(C2CCCCC2)n1-c1ccccc1,30*,-3,/,-2,/,0,-2,22
COC(=O)c1cc(CNC(=O)c2ccccc2OCc2c(C)noc2C)ccc1OC,/,-2,/,/,/,/,/,/
CCOc1ncccc1C(=O)N1CCN(S(=O)(=O)c2ccccc2)CC1,8,-6,-30,11,2,-4,/,/
O=C(c1ccccc1)C(CCC(CN1CCOCC1)C(=O)c1ccccc1)CN1CCOCC1 (stereo not given),44*,9,90*,4,2,0,19,100*
Cc1ccc(C)c(S(=O)(=O)Nc2ccc3scnc3c2)c1,35*,17,5,20,25,/,16,33*
COc1ccc(-c2cnnc(N/N=C/c3ccc(O)cc3)n2)cc1,-2,8,-10,-3,3,-3,/,/
Cc1ccc(S(=O)(=O)NC(c2ccccc2)C(C)C(=O)n2nc(C)cc2C)cc1 (stereo not given),64*,5,-5,14,2,/,14,14
SMILES,Ba/F3 V617F tox,IEC-6 tox,APP 5UTR inh,BaF3 tox,MT stabilizer,b-catenin transl,BaF3 parental 2,JAK2V617F conf
CN(c1ccccc1)S(=O)(=O)c1cccc(C(=O)NCCc2ccc(O)c(O)c2)c1,32*,12,-4,7,6,-1,4,67*
Cc1ccccc1CS(=O)(=O)c1nnc([C@H](Cc2ccccc2)NC(=O)OC(C)(C)C)o1,37*,4,70*,2,1,/,2,95*
Cc1nn(Cc2ccc(Cl)cc2Cl)c(C)c1NC(=O)CCl,30*,-1,-10,5,7,/,5,64*
O=C(C1CCCO1)N1CCN(C(=S)Nc2ccccc2)CC1 (stereo not given),-6,8,8,1,5,5,/,/
COc1ccc(OC)c(NS(=O)(=O)c2ccc(SC)cc2)c1,30*,22,4,26,25,1,19,70*
Cc1ccc2cc(CCNC(=O)CC(C)C)c(=O)[nH]c2c1,69*,7,-16,8,4,-3,-3,-2
CN1CCN(CCCN(Cc2cccs2)C(=S)Nc2ccc(Cl)cc2)CC1,34*,-2,-10,23,3,4,28*,46*
COc1ccc(Nc2nc(N3CCCC3)nc3ccccc23)c(OC)c1,47*,10,36,18,3,/,6,11
COC(=O)C1(C)Cc2cc(OC(C)=O)c(OC(C)=O)cc2N1 (stereo not given),37*,0,/,17,/,1,4,46*
COc1ccccc1N1CCc2c(C)nc3c(OC)cccc3c21,45*,11,/,11,0,-5,8,50*
COC(=O)CCN(C(=O)C1C2CC3CC(C2)CC1C3)c1ccccn1 (stereo not given),49*,-2,10,7,5,-2,-5,-6
CCc1nn(CC(=O)NCCCN2CCN(CC)CC2)c(=O)c2cc3occc3n12,/,0,/,/,/,/,/,/
CCn1c(SCC(=O)NC2CC2)nnc1-c1ccc(OC)cc1,/,7,/,/,/,/,/,/
C=CCOC(=O)C1=C(C)NC(SCC)=C(C#N)C1c1ccc(Cl)cc1 (stereo not given),41*,14,-10,-6,2,-1,9,29*
N#C/C(=C\c1ccco1)C(=O)NCc1ccccc1,1,0,-11,2,3,-2,/,/
O=C(Nc1nc2c(F)cc(F)cc2s1)C1CC1,/,-4,/,/,/,/,/,/
O=c1oc2ccc(Cl)cc2nc1/C=C(\O)c1ccco1,34*,-1,/,15,/,1,9,72*
